Data published in article PMC7931646 (The Journal of Experimental Medicine, 2021).
Read-outs that look alike come from different tables or passages of the source.

How the values were obtained:
adenosine A3 = adenosine A3 (Homo sapiens, UniProt P0DMS8); assay: CEREP off-target radioligand binding panel; conditions: read-out: inhibition of ligand binding
Summary of the method: (§1)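 CEREP secondary-pharmacology panel of 55 receptors, transporters and ion channels. Test compound at 10 µM was assessed for inhibition of binding of a radiolabelled reference ligand specific to each target. Result is percent inhibition of ligand binding.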

[1] = tested on: Aβ38, Aβ40, Aβ42 in plasma; assay: Acute single-dose escalation and time course efficacy in NHPs; format: in vivo, cynomolgus macaque
Summary of the method: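 Cynomolgus macaques, two male and two female. Escalation phase: single nasogastric doses of 0, 10, 30, 100 and 200 mg/kg, with blood taken 4 h post-dose. Repeat phase: 200 mg/kg for 2 d, then 100 mg/kg for 5 d, with blood on days 1 and 7 at predose and 1, 2, 4, 8 and 24 h. K3EDTA plasma was stored at ≤ −60°C. Aβ38/40/42 were measured by MSD multiplex assay.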

[2] = tested on: chloride channel (γ-aminobutyric acid–gated); assay: CEREP off-target radioligand binding panel; conditions: 10 µM
Summary of the method: as §1

CYP450 2C19 = CYP450 2C19 (Homo sapiens, UniProt P33261); assay: CYP450 inhibition, recombinant isoform; format: in vitro ADME
Sequence of CYP450 2C19 (P33261 whole entry, canonical isoform): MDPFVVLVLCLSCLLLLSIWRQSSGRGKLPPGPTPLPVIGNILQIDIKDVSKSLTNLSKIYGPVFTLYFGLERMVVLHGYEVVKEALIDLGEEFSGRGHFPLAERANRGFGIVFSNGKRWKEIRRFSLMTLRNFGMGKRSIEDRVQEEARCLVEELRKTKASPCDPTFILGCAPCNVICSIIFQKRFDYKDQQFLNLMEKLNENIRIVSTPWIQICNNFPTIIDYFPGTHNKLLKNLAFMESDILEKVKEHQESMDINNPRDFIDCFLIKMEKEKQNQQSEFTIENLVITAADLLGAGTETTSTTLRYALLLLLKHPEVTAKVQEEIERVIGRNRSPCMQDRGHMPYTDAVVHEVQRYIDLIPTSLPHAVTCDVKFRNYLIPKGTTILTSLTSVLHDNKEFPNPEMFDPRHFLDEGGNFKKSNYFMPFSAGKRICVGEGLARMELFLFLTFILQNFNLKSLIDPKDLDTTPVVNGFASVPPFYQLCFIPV
Summary of the method: (§2)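 Recombinant human CYP450 isoforms were incubated with isoform-specific probe substrates; for CYP3A4 these were midazolam and testosterone. Inhibition was quantified by LC-MS/MS analysis of probe-substrate turnover.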

[3] = tested on: Aβ42 and Aβ40 levels in plasma and brain; assay: 9-d repeat-dose efficacy in C57BL/6J mice; format: in vivo, mouse; conditions: 10 mg/kg/d for 9 d
[4] = Liver microsomal stability, human; format: in vitro ADME; conditions: liver microsomes
Summary of the method: (§3)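 Test compound at 1 µM was incubated for 30 min with liver microsomes at 1 mg/ml (human, rat or mouse). Result is percent of parent compound remaining.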

[5] = tested on: Aβ42 and Aβ40 levels in plasma and brain; assay: Acute single-dose time course efficacy in C57BL/6J mice; format: in vivo, mouse
[6] = Liver microsomal stability, mouse; format: in vitro ADME; conditions: liver microsomes
Summary of the method: as §3

MDR1-MDCK permeability = format: in vitro ADME; conditions: dog
Summary of the method: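 Transport across MDR1-MDCK cell monolayers. Apparent permeability was measured in the apical-to-basolateral direction (× 10−6 cm/s). Efflux ratio was calculated as Papp B-A / Papp A-B.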

CYP450 3A4 = CYP450 3A4 (Homo sapiens, UniProt P08684); assay: CYP450 inhibition, recombinant isoform; format: in vitro ADME
Sequence of CYP450 3A4 (P08684 whole entry, canonical isoform): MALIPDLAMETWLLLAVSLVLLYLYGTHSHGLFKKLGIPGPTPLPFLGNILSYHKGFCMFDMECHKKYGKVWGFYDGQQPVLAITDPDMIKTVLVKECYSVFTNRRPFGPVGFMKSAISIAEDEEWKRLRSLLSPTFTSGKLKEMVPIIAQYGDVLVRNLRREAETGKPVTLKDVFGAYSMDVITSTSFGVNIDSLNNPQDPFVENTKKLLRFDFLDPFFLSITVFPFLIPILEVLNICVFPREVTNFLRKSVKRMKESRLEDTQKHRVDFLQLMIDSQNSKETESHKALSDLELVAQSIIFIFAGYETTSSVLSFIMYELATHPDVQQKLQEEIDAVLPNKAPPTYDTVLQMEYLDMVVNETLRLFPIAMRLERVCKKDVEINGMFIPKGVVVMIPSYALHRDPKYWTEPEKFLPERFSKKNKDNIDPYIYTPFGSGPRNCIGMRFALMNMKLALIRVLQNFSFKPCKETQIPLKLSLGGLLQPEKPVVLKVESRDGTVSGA
Summary of the method: as §2

[7] = Estimation of effective AUC and unbound Ceffective in rodents
[8] = tested on: Aβ42, Aβ40, Aβ38 in plasma, brain and CSF; assay: 9-d repeat-dose pharmacodynamics in male Sprague-Dawley rats; format: in vivo, rat; conditions: 5 mg/kg po daily 9 d, 4 h post dose
Summary of the method: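 Male Sprague-Dawley rats, n = 14 per dose level, received vehicle (80% PEG 400, 20% water, 0.1% Tween 20) or test compound at 5, 25 or 50 mg/kg orally once daily for 9 d. Sampling was 4 h after the day-9 dose: plasma, brain extracts, and CSF from the cisterna magnum. Aβ38/40/42 were measured by MSD multiplex assay. Results are mean ± SEM, analysed by ANOVA.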

[9] = tested on: S. typhimurium bacterial strains TA98, TA100, TA1535, TA1537; assay: Non-GLP screening; format: cell-based, Salmonella typhimurium; conditions: 5–100 µM, with and without Aroclor-induced rat liver S9
Summary of the method: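 Non-GLP mini-Ames screen using S. typhimurium TA98, TA100, TA1535 and TA1537, with and without Aroclor-induced rat liver S9. Test article was applied at 5–100 µM. Read-out was bacterial growth from reversion of the histidine mutation.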

sodium channel (Site 2) = assay: CEREP off-target radioligand binding panel; conditions: 10 µM
Summary of the method: as §1

NK3 = NK3 (Homo sapiens, UniProt P29371); assay: CEREP off-target radioligand binding panel; conditions: read-out: inhibition of ligand binding
Sequence of NK3 (P29371 whole entry): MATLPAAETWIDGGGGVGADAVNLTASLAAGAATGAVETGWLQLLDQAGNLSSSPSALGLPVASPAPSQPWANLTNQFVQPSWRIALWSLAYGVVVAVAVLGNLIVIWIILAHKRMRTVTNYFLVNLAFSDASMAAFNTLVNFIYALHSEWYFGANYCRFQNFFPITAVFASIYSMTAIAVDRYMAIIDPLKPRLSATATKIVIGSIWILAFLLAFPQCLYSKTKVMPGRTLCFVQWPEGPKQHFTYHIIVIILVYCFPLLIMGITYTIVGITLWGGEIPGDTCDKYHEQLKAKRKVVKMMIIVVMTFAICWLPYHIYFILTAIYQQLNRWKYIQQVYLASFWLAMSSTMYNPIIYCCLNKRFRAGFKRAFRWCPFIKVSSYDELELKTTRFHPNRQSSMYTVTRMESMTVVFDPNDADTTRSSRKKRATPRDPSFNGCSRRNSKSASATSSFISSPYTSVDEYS
Summary of the method: as §1

[10] = tested on: Aβ42, Aβ40, Aβ38 in plasma and brain extracts; assay: Chronic 3-mo efficacy in PSAPP transgenic mice; format: in vivo, mouse; conditions: 25 mg/kg/d po
Summary of the method: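 Female PSAPP (APPswe/PSEN1dE9) mice and wild-type C57BL/6J controls, 9–10 per group, housed at 22°C on a 12:12 h light cycle. Treatment began at 90 or 180 d of age: vehicle (80% PEG 400, 20% water, 0.1% Tween 20) or test compound 25 mg/kg/d by oral gavage for 3 mo. Brain Aβ peptides were then measured.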

[11] = Single-dose i.v./po PK in cynomolgus macaques; format: in vivo, cynomolgus macaque; conditions: for clearance: male, cynomolgus monkey, plasma, iv, 1 mg/kg
Summary of the method: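 Cynomolgus monkeys received a single i.v. dose of 1 mg/kg. Whole blood was collected at set time points and processed to plasma. Drug levels were measured with a bioanalytical method validated for NHP plasma. Clearance was derived from the plasma concentration–time data.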

[12] = Kinetic aqueous solubility, PBS pH 7.4; format: physicochemical; conditions: PBS buffer, pH 7.4, aqueous buffer, kinetic from dmso stock
Summary of the method: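 Kinetic solubility in PBS at pH 7.4, read by UV/Vis absorbance and reported in micromolar.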

κ opioid receptors = assay: CEREP off-target radioligand binding panel; conditions: 10 µM
Summary of the method: as §1

histamine H1 = histamine H1 (Homo sapiens, UniProt P35367); assay: CEREP off-target radioligand binding panel; conditions: read-out: inhibition of ligand binding
Sequence of histamine H1 (P35367 whole entry): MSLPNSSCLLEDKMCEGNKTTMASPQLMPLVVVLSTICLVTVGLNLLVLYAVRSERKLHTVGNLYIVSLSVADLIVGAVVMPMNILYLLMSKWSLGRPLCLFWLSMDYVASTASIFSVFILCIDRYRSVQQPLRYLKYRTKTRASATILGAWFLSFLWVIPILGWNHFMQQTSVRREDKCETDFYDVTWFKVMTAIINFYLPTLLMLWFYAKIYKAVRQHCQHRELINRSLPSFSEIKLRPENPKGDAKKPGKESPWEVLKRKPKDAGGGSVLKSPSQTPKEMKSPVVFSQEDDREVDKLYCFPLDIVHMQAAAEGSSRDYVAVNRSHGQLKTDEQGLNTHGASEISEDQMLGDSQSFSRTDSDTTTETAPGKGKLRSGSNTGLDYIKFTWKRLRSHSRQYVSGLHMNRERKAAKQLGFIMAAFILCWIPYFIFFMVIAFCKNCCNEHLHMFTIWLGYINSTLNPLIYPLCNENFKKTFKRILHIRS
Summary of the method: as §1

[13] = Single-dose i.v./po PK in male Sprague-Dawley rats; format: in vivo, rat
Summary of the method: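 Sprague-Dawley rats received a single i.v. dose of 1 mg/kg (n = 13) or an oral dose of 5 mg/kg (n = 3). Plasma was sampled at 5 min (i.v. only), 15 and 30 min, 1, 2, 4, 8 and 12 h, and 24 and 48 h (po only). Oral bioavailability came from i.v./po comparison; fabs came from kinetic analysis.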

[14] = single oral dose 5 mg/kg, 6–12 h after administration
[15] = PSAPP mice treated from 3 mo of age (prophylactic)
[16] = PSAPP mice treated from 6 mo of age (disease-modifying)

Sequence of adenosine A3 (P0DMS8 whole entry): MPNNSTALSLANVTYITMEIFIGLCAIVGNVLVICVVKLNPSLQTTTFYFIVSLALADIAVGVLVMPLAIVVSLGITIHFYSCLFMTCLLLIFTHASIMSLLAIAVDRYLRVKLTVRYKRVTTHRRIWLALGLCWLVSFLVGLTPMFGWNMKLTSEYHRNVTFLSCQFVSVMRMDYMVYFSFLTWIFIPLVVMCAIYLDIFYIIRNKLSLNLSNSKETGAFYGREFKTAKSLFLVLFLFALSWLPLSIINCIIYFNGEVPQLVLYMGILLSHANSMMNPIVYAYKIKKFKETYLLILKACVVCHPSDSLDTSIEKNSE

COc1nc(-c2cc(C)c(N[C@@H](C)c3cc(F)cc(F)c3)nn2)ccc1-n1cnc(C)c1 [Compound 2, (S)-N-(1-(3,5-difluorophenyl)ethyl)-6-(6-methoxy-5-(4-methyl-1H-imidazol-1-yl)pyridin-2-yl)-4-methylpyridazin-3-amine]
inhibition at 10 µM (adenosine A3): > 50%
effect on levels of Aβ38 in plasma [1]: did not affect
sustained lowering of plasma Aβ42 and Aβ40 peptides ([1]; 200 mg/kg, day 1 of repeat-dosing phase, for over 24 h): ~70%
inhibition of ligand binding [2]: Greater than 50%
IC50 (CYP450 2C19): 12 µM
elimination of detectable Aβ42 in brain [3]: 100%
reduction in plasma Aβ42 levels [3]: > 90%
remaining at 0.5 h, 1 µM [4]: 71%
reduction of brain Aβ42 levels [5, 14]: ~50%
reduction of plasma Aβ42 levels [5, 14]: ~70%
duration of appreciable lowering of brain Aβ42 peptide levels ([5]; single oral dose 10 mg/kg): ~24 h
reduction of Aβ42 levels in brain at peak reduction ([5]; single oral dose 10 mg/kg): > 70%
reduction of Aβ42 levels in plasma at peak reduction ([5]; single oral dose 10 mg/kg): > 90%
time of maximal reduction of Aβ42 levels in plasma ([5]; single oral dose 5 or 10 mg/kg): 1 h
remaining at 0.5 h, 1 µM [6]: 91%
Papp A→B (MDR1-MDCK permeability): 233 nm/s
IC50 (CYP450 3A4): 9.4 µM
IC50 (CYP450 3A4; CYP450 IC50 3A4 (m), probe substrate midazolam): 42 µM
unbound average Ceffective ([7]; plasma unbound fraction 0.1%): ~0.58 ng/mL
unbound average Ceffective ([7]; plasma unbound fraction 1.0%): 5.8 ng/mL
AUC ([7]; rat, plasma): 13.8 µg·h/mL
Brain % Aβ42 ∆ vs vehicle (↓ reduction) [8]: 54%
Brain %Aβ40 ∆ vs vehicle (↓ reduction) [8]: 29%
CSF % Aβ42 ∆ vs vehicle (↓ reduction) [8]: 41%
CSF %Aβ40 ∆ vs vehicle (↓ reduction) [8]: 29%
Plasma % Aβ40 ∆ vs vehicle (↓ reduction) [8]: 57%
Plasma % Aβ42 ∆ vs vehicle (↓ reduction) [8]: 78%
Ames [9]: Negative
inhibition of ligand binding (sodium channel (Site 2)): Greater than 50%
inhibition at 10 µM (NK3): > 50%
reduction of brain Aβ42, detergent-insoluble (formic acid) extract [10, 15]: 54%
reduction of brain Aβ42, detergent-soluble (RIPA buffer) extract [10, 15]: 44%
reduction of brain Aβ42, detergent-insoluble (formic acid) extract [10, 16]: 39%
reduction of brain Aβ42, detergent-soluble (RIPA buffer) extract [10, 16]: 45%
CL as percent of reported hepatic blood flow ([11]; NHPs, hepatic blood flow 50 ml/min/kg): < 10%
clearance ([11]; CL, NHPs): 0.33 L/h/kg
clearance ([11]; Cl, NHP): 0.331 L/h/kg
solubility kinetic [12]: < 1.3 µM
inhibition of ligand binding (κ opioid receptors): Greater than 50%
inhibition at 10 µM (histamine H1): > 50%
CL as percent of reported hepatic blood flow ([13]; hepatic blood flow 75 ml/min/kg): < 10%
fraction of dose absorbed from intestinal lumen (fabs) ([13]; kinetic analysis): ~90%
clearance ([13]; male, Sprague-Dawley, rat, plasma, iv, 1 mg/kg, CL): 0.36 L/h/kg
